Experimental data: publication PMC8716398 (Biochemical and Biophysical Research Communications, 2021)
Where two headings read alike, the source gives them in different places.

Experiments:
3CLpro [1] = target: T1, 3CLpro (Severe acute respiratory syndrome coronavirus 2, UniProt P0DTD1); type: biochemical, SARS-CoV-2
3CLpro [2] = target: T1, 3CLpro; assay: biochemical; type: binding, SARS-CoV-2
3CLpro of SARS-CoV-2 [3] = target: T2, 3CLpro of SARS-CoV-2 (Severe acute respiratory syndrome coronavirus 2, UniProt P0DTD1); assay: Analysis of inhibition type; type: biochemical
3CLpro [4] = target: T1, 3CLpro; assay: Surface plasmon resonance; type: binding, SARS-CoV-2; settings: SPR, heterogeneous ligand model
3CLpro [5] = target: T1, 3CLpro; assay: Isothermal titration calorimetry; parameters: species or system SARS-CoV-2; settings: KD of the secondary binding, ITC, two sets of independent sites model, 25 °C
Procedure, shortened: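 ITC was run at 25 °C in 10 mM HEPES pH 7.4 containing 2% DMSO. Test compound (2 mM, syringe) was injected stepwise into 40 μM 3CLpro in the cell, with 120 s between injections. A matching titration into buffer alone was subtracted. Integrated peak areas were fitted with a two-sets-of-independent-sites model.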

3CLpro of SARS-CoV-2 [6] = target: T2, 3CLpro of SARS-CoV-2; assay: Enzyme activity assay, hydrolytic activity of 3CLpro; type: biochemical
Papain = target: T3, Papain (Carica papaya, UniProt P00784); assay: Enzyme activity assay, hydrolytic activity of Papain; type: biochemical
T3 sequence (P00784 134-345): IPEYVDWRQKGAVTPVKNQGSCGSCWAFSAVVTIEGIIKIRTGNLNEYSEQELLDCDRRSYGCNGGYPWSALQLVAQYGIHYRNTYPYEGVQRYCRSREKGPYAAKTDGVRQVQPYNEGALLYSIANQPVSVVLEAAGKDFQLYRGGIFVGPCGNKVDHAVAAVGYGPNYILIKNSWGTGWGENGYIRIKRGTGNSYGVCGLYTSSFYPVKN

Proteinase K = Proteinase K (Parengyodontium album, UniProt P06873); assay: Enzyme activity assay, hydrolytic activity of Proteinase K; type: biochemical
[7] = HTS of ∼6000 compounds at 16.7 μM

Chain of Proteinase K (P06873 106-384): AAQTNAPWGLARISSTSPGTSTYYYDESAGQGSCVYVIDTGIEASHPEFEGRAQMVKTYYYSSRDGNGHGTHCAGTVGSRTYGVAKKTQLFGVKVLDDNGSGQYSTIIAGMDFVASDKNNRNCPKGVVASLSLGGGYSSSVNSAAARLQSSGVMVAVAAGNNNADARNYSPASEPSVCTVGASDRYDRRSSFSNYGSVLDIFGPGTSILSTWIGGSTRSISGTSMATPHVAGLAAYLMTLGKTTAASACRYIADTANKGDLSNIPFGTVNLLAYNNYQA

`CC(C)=CC[C@@H](O)C1=CC(=O)c2c(O)ccc(O)c2C1=O` [Shikonin] was tested, and the “HTS outcome (potential 3CLpro inhibitor)” value (3CLpro [1]; [7]) was “screened out”.

With `Cn1sc(=O)n(Cc2ccccc2)c1=O` [TDZD-8] the “HTS outcome (potential 3CLpro inhibitor)” value (3CLpro [1]; [7]) was “screened out”.

`CCC(C)SSc1ncc[nH]1` (centres unmarked) [PX-12] was tested, and the “HTS outcome (potential 3CLpro inhibitor)” value (3CLpro [1]) was “screened out”.

With `O=C(O)c1ccccc1-c1c2cc(Br)c(=O)cc-2oc2[c]([Hg+])c(O)c(Br)cc12` [Merbromin] the Kd (3CLpro [2]) was 11.8 ± 0.98 µM, the Ki (3CLpro of SARS-CoV-2 [3]) was 3.93 ± 1.41 µM and the “mixed constant (Alpha)” value (3CLpro of SARS-CoV-2 [3]; mixed model inhibition, global fit Eqn. (4)) was 3.77 ± 3.96. For the same compound, the ka1 (3CLpro [4]; first set) was 694.6 ± 2.61 M⁻¹ s⁻¹, the kd1 (3CLpro [4]; first set) was 1.25 ± 0.01 × 10^−3 s^−1 and the ka2 (3CLpro [4]; second set) was 646.7 ± 3.98 M⁻¹ s⁻¹. For the same compound, the kd2 (3CLpro [4]; second set) was 16.25 ± 0.08 × 10^−3 s^−1, the Kd (3CLpro [5]) was 67.8 µM and the IC50 (3CLpro of SARS-CoV-2 [6]) was 2.7 ± 0.17 µM. The IC50 (Papain) was 8.03 µM and the IC50 (Proteinase K) was greater than 70 µM.

In the case of `O=c1c2ccccc2[se]n1-c1ccccc1` [Ebselen], the “HTS outcome (potential 3CLpro inhibitor)” value (3CLpro [1]) is reported as “screened out”.

In the case of `CCN(CC)C(=S)SSC(=S)N(CC)CC` [Disulfiram], the “HTS outcome (potential 3CLpro inhibitor)” value (3CLpro [1]; [7]) is reported as “screened out”.

`O=c1sn(-c2cccc3ccccc23)c(=O)n1Cc1ccccc1` [Tideglusib] was tested, and the “HTS outcome (potential 3CLpro inhibitor)” value (3CLpro [1]; [7]) was “screened out”.
